Results gathered from unrelated publications.
Lines come from different studies, so protocols differ. pEC50, pIC50: −log10 of the molar value.

SMILES	tested on	test	system	conditions	measurement	value
Nc1ncnc2c([C@@H]3N[C@H](CO)[C@@H](O)[C@H]3O)c[nH]c12	human respiratory syncytial virus	viral replication, inhibitor	MA104	28.4 µM	inhibition	102%
O=C1c2ccccc2C(c2ccccc2)C(=O)N1O (stereo not shown)	Human betaherpesvirus 5	viral replication, inhibitor		10 µM, 7 days	inhibition	23%
CCCCCCC#Cc1cncc(-c2nnc(SCc3ccc(Cl)cc3)n2C)c1	Mycobacterium tuberculosis	microbial growth	ERDMAN		IC90	8.1 µM
N.N.[Cl][Pt][Cl]	CCD-18Co	cell growth or viability, MTS		72 h	pIC50	4.19
CCOC(=O)C1=C(N)N(c2ccc(C(=O)OCC)cc2)C(O)=C(C#N)C12C(=O)Nc1ccccc12 (stereo not shown)	HepG2	cell growth or viability, MTT		100 µM, 24 h	viability	7.8%
CCCCCCC#Cc1cncc(-c2nnc(SCc3ccc([N+](=O)[O-])o3)n2C2CC2)c1	Mycobacterium tuberculosis	microbial growth	ERDMAN		IC90	0.13 µM
O=c1[nH]c2cc(-c3ccc(Cl)cc3)sc2c(=O)n1O	Human betaherpesvirus 5	viral replication, inhibitor		10 µM, 7 days	inhibition	70%
CCCCCCC#Cc1cncc(-c2nnc(Sc3ccc([N+](=O)[O-])cc3[N+](=O)[O-])n2C)c1	Mycobacterium tuberculosis	microbial growth	ERDMAN		IC90	1.2 µM
O=c1[nH]c2sc(-c3ccc(F)cc3)cc2c(=O)n1O	Human betaherpesvirus 5	viral replication, inhibitor		10 µM, 7 days	inhibition	-12%
CCN1CC2(CCN(CCc3cc(F)ccc3F)CC2)O[C@H](C)C1=O		thermal pain	rat	intraperitoneal	ED50	1.85 mg/kg
O=C(NCc1ccc(F)cc1)c1nc(Cl)c2cccnc2c1O	Human betaherpesvirus 5	viral replication, inhibitor	HFF		pEC50	5.08
O=c1[nH]c2cc(-c3ccc(Cl)cc3)ccc2c(=O)n1O	Human betaherpesvirus 5	viral replication, inhibitor		10 µM, 7 days	inhibition	102%
CO[C@H]1/C=C/O[C@@]2(C)Oc3c(C)c(O)c4c(O)c(c(/C=N/N5CCN(C)CC5)c(O)c4c3C2=O)NC(=O)/C(C)=C\C=C\[C@H](C)[C@H](O)[C@@H](C)[C@@H](O)[C@@H](C)[C@H](OC(C)=O)[C@@H]1C	Mycobacterium tuberculosis	microbial growth	ERDMAN		pIC50	7.51
